{
  "source": "ChEMBL document CHEMBL1122744",
  "about": "“2-Chloroethyl (methylsulfonyl)methanesulfonate and related (methylsulfonyl)methanesulfonates. Antineoplastic activity in vivo” (J Med Chem, 1984)",
  "key": {"[1]": {"system": "Mus musculus", "assay": "Change in weight by day 5, obtained by subtracting treated groups of animals minus control groups of animals at dose 22 mg/kg in exp3.", "type": "functional", "method_in_brief": "(§1)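 Mice were inoculated ip with 10^6 P388 leukemia cells on day 0 and weighed 19–22 g that day. Compound was given ip once daily on days 1–5, within about 5 min of preparing the solution or suspension, to groups of six (occasionally five). Thirty inoculated untreated mice served as controls. The value is the average weight change of treated mice minus that of controls on day 5.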"}, "[2]": {"system": "Mus musculus", "assay": "Change in weight by day 5, obtained by subtracting treated groups of animals minus control groups of animals at dose 100 mg/kg in exp2.", "type": "functional", "method_in_brief": "as §1"}, "[3]": {"system": "Mus musculus", "assay": "Change in weight by day 5, obtained by subtracting treated groups of animals minus control groups of animals at dose 33 mg/kg in exp3.", "type": "functional", "method_in_brief": "as §1"}, "[4]": {"system": "Mus musculus", "assay": "Change in weight by day 5, obtained by subtracting treated groups of animals minus control groups of animals at dose 33 mg/kg in exp4.", "type": "functional", "method_in_brief": "as §1"}, "[5]": {"system": "Mus musculus", "assay": "Change in weight by day 5, obtained by subtracting treated groups of animals minus control groups of animals at dose 33 mg/kg in exp5", "type": "functional", "method_in_brief": "as §1"}, "[6]": {"system": "Mus musculus", "assay": "Change in weight by day 5, obtained by subtracting treated groups of animals minus control groups of animals at dose 33 mg/kg in exp7", "type": "functional", "method_in_brief": "as §1"}, "[7]": {"system": "Mus musculus", "assay": "Change in weight by day 5, obtained by subtracting treated groups of animals minus control groups of animals at dose 50 mg/kg in exp4.", "type": "functional", "method_in_brief": "as §1"}, "[8]": {"system": "Mus musculus", "assay": "Change in weight by day 5, obtained by subtracting treated groups of animals minus control groups of animals at dose 50 mg/kg in exp5", "type": "functional", "method_in_brief": "as §1"}, "[9]": {"system": "Mus musculus", "assay": "Mortality by day 5 expressed as number of mice died to the total treated at dose 150 mg/kg in exp2; 5/5", "type": "ADME, organism-based", "design": "dose 150 mg/kg", "conditions": "in vivo"}, "[10]": {"system": "Mus musculus", "assay": "Change in weight by day 5, obtained by subtracting treated groups of animals minus control groups of animals at dose 100 mg/kg in exp1", "type": "functional", "method_in_brief": "as §1"}, "[11]": {"system": "Mus musculus", "assay": "Median survival time of the treated control groups, in which there are no 30-day survivors at dose 15 mg/kg in exp3", "type": "functional"}, "[12]": {"system": "Mus musculus", "assay": "Median survival time of the treated control groups, in which there are no 30-day survivors at dose 22 mg/kg in exp6", "type": "functional"}, "[13]": {"system": "Mus musculus", "assay": "Mortality by day 5 expressed as number of mice died to the total treated at dose 75 mg/kg in exp2; 0/5", "type": "ADME, organism-based", "design": "dose 75 mg/kg", "conditions": "in vivo"}, "[14]": {"system": "Mus musculus", "assay": "Mortality by day 5 expressed as number of mice died to the total treated at dose 15 mg/kg in exp4; 0/6", "type": "ADME, organism-based", "design": "dose 15 mg/kg", "conditions": "in vivo"}, "[15]": {"system": "Mus musculus", "assay": "Mortality by day 5 expressed as number of mice died to the total treated at dose 200 mg/kg in exp8; 6/6", "type": "ADME, organism-based", "design": "dose 200 mg/kg", "conditions": "in vivo"}, "[16]": {"system": "Mus musculus", "assay": "Mortality by day 5 expressed as number of mice died to the total treated at dose 22 mg/kg in exp5; 0/6", "type": "ADME, organism-based", "design": "dose 22 mg/kg", "conditions": "in vivo"}, "[17]": {"system": "Mus musculus", "assay": "Mortality by day 5 expressed as number of mice died to the total treated at dose 22 mg/kg in exp6; 0/6", "type": "ADME, organism-based", "design": "dose 22 mg/kg", "conditions": "in vivo"}, "[18]": {"system": "Mus musculus", "assay": "Mortality by day 5 expressed as number of mice died to the total treated at dose 33 mg/kg in exp3; 0/5", "type": "ADME, organism-based", "design": "dose 33 mg/kg", "conditions": "in vivo"}, "[19]": {"system": "Mus musculus", "assay": "Mortality by day 5 expressed as number of mice died to the total treated at dose 33 mg/kg in exp4; 0/6", "type": "ADME, organism-based", "design": "dose 33 mg/kg", "conditions": "in vivo"}, "[20]": {"system": "Mus musculus", "assay": "Mortality by day 5 expressed as number of mice died to the total treated at dose 33 mg/kg in exp7; 0/6", "type": "ADME, organism-based", "design": "dose 33 mg/kg", "conditions": "in vivo"}, "[21]": {"system": "Mus musculus", "assay": "Mortality by day 5 expressed as number of mice died to the total treated at dose 50 mg/kg in exp5; 0/6", "type": "ADME, organism-based", "design": "dose 50 mg/kg", "conditions": "in vivo"}, "[22]": {"system": "Mus musculus", "assay": "Median survival time of the treated control groups, in which there are no 30-day survivors at dose 33 mg/kg in exp2", "type": "functional"}, "[23]": {"system": "Mus musculus", "assay": "Median survival time of the treated control groups, in which there are no 30-day survivors at dose 33 mg/kg in exp6", "type": "functional"}, "[24]": {"system": "Mus musculus", "assay": "Median survival time of the untreated control groups, in which there are no 30-day survivors at dose 50 mg/kg in exp4", "type": "functional"}, "[25]": {"system": "Mus musculus", "assay": "Median survival time of the untreated control groups, in which there are no 30-day survivors at dose 50 mg/kg in exp8", "type": "functional"}, "[26]": {"system": "Mus musculus", "assay": "Median survival time of the untreated control groups, in which there are no 30-day survivors at dose 22 mg/kg in exp6", "type": "functional"}, "[27]": {"system": "Mus musculus", "assay": "Median survival time of the untreated control groups, in which there are no 30-day survivors at dose 33 mg/kg in exp3", "type": "functional"}, "[28]": {"system": "Mus musculus", "assay": "Median survival time of the untreated control groups, in which there are no 30-day survivors at dose 33 mg/kg in exp7", "type": "functional"}, "[29]": {"system": "Mus musculus", "assay": "Median survival time of the treated control groups, in which there are no 30-day survivors at dose 50 mg/kg in exp8", "type": "functional"}, "[30]": {"system": "Mus musculus", "assay": "Median survival time of the untreated control groups, in which there are no 30-day survivors at dose 100 mg/kg in exp1", "type": "functional"}, "[31]": {"system": "Mus musculus", "assay": "Median survival time of the untreated control groups, in which there are no 30-day survivors at dose 100 mg/kg in exp2", "type": "functional"}, "[32]": {"system": "Mus musculus", "assay": "Median survival time of the untreated control groups, in which there are no 30-day survivors at dose 150 mg/kg in exp2", "type": "functional"}, "[33]": {"system": "Mus musculus", "assay": "Median survival time of the untreated control groups, in which there are no 30-day survivors at dose 200 mg/kg in exp1", "type": "functional"}, "[34]": {"system": "Mus musculus", "assay": "Median survival time of the untreated control groups, in which there are no 30-day survivors at dose 200 mg/kg in exp8", "type": "functional"}, "[35]": {"assay": "Ratio of median survival times for non-survivors at dose 75 mg/kg in exp2", "type": "functional"}, "[36]": {"assay": "Ratio of number of 30-day survivors to the total treated mice at dose 50 mg/kg in exp8; 4/6", "type": "functional"}, "[37]": {"assay": "Ratio of median survival times for non-survivors at dose 50 mg/kg in exp5", "type": "functional"}, "[38]": {"assay": "Ratio of number of 30-day survivors to the total treated mice at dose 50 mg/kg in exp1; 4/6", "type": "functional"}, "[39]": {"assay": "Ratio of number of 30-day survivors to the total treated mice at dose 50 mg/kg in exp2; 2/5", "type": "functional"}, "[40]": {"assay": "Ratio of number of 30-day survivors to the total treated mice at dose 50 mg/kg in exp4; 6/6", "type": "functional"}, "[41]": {"assay": "Ratio of number of 60-day survivors to the total treated mice at dose 50 mg/kg in exp6; […]", "type": "functional"}, "[42]": {"assay": "Ratio of median survival times for non-survivors at dose 22 mg/kg in exp5", "type": "functional"}, "[43]": {"assay": "Ratio of median survival times for non-survivors at dose 22 mg/kg in exp7", "type": "functional"}, "[44]": {"assay": "Ratio of median survival times for non-survivors at dose 33 mg/kg in exp3", "type": "functional"}, "[45]": {"assay": "Ratio of median survival times for non-survivors at dose 33 mg/kg in exp5", "type": "functional"}, "[46]": {"assay": "Ratio of number of 30-day survivors to the total treated mice at dose 50 mg/kg in exp6; 3/6", "type": "functional"}, "[47]": {"assay": "Ratio of median survival times for non-survivors at dose 22 mg/kg in exp4"}},
  "data": [
    {"molecule": "CS(=O)(=O)CS(=O)(=O)OCCCl", "values": [
      {"measurement": "Change in weight", "setting": "[1]", "value": -1.3},
      {"measurement": "Change in weight", "setting": "[2]", "value": -4.1},
      {"measurement": "Change in weight", "setting": "[3]", "value": -2.8},
      {"measurement": "Change in weight", "setting": "[4]", "value": -2.6},
      {"measurement": "Change in weight", "setting": "[5]", "value": -1.5},
      {"measurement": "Change in weight", "setting": "[6]", "value": -2.4},
      {"measurement": "Change in weight", "setting": "[7]", "value": -3},
      {"measurement": "Change in weight", "setting": "[8]", "value": -2.2},
      {"measurement": "Mortality", "setting": "[9]", "value": 5},
      {"measurement": "T-C", "setting": "[10]", "value": -4, "unit": "g"},
      {"measurement": "Median survival time", "setting": "[11]", "value": 16},
      {"measurement": "Median survival time", "setting": "[12]", "value": 20.8},
      {"measurement": "Mortality", "setting": "[13]", "value": 0},
      {"measurement": "Mortality", "setting": "[14]", "value": 0},
      {"measurement": "Mortality", "setting": "[15]", "value": 6},
      {"measurement": "Mortality", "setting": "[16]", "value": 0},
      {"measurement": "Mortality", "setting": "[17]", "value": 0},
      {"measurement": "Mortality", "setting": "[18]", "value": 0},
      {"measurement": "Mortality", "setting": "[19]", "value": 0},
      {"measurement": "Mortality", "setting": "[20]", "value": 0},
      {"measurement": "Mortality", "setting": "[21]", "value": 0},
      {"measurement": "Median survival time", "setting": "[22]", "value": 23.5},
      {"measurement": "Median survival time", "setting": "[23]", "value": 23.3},
      {"measurement": "Median survival time", "setting": "[24]", "value": 10.5},
      {"measurement": "Median survival time", "setting": "[25]", "value": 11},
      {"measurement": "Median survival time", "setting": "[26]", "value": 13},
      {"measurement": "Median survival time", "setting": "[27]", "value": 11.1},
      {"measurement": "Median survival time", "setting": "[28]", "value": 10.7},
      {"measurement": "Median survival time", "setting": "[29]", "value": 30},
      {"measurement": "Median survival time", "setting": "[30]", "value": 11.2},
      {"measurement": "Median survival time", "setting": "[31]", "value": 11.2},
      {"measurement": "Median survival time", "setting": "[32]", "value": 11.2},
      {"measurement": "Median survival time", "setting": "[33]", "value": 11.2, "unit": "days"},
      {"measurement": "Median survival time", "setting": "[34]", "value": 11},
      {"measurement": "Ratio", "setting": "[35]", "value": 156},
      {"measurement": "Ratio", "setting": "[36]", "value": 4},
      {"measurement": "Ratio", "setting": "[37]", "value": 225},
      {"measurement": "Ratio", "setting": "[38]", "value": 4},
      {"measurement": "Ratio", "setting": "[39]", "value": 2},
      {"measurement": "Ratio", "setting": "[40]", "value": 6},
      {"measurement": "Ratio", "setting": "[41]", "value": 2},
      {"measurement": "Ratio", "setting": "[42]", "value": 161},
      {"measurement": "Ratio", "setting": "[43]", "value": 168},
      {"measurement": "Ratio", "setting": "[44]", "value": 198},
      {"measurement": "Ratio", "setting": "[45]", "value": 214},
      {"measurement": "Ratio", "setting": "[46]", "value": 3},
      {"measurement": "Ratio", "setting": "[47]", "value": 180}
    ]}
  ]
}
